Columns and labels:
Coagulation factor X = Coagulation factor X (Homo sapiens, UniProt P00742); assay: Inhibitory concentration against human Coagulation factor X
[1] = Number of mice died after 1 day upon i.v. administration at 10 mg/kg into tail vein out of 3 animals tested; assay type: ADME, organism-based; parameters: dose 10 mg/kg, route intravenous; settings: mouse, in vivo, iv, 24 h
Outline: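 Male ICR mice given a single 10 mg/kg bolus into the tail vein. Result is expressed as deaths per animals tested.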

Prothrombin = Prothrombin (Homo sapiens, UniProt P00734); assay: Inhibitory concentration against human Coagulation factor II (thrombin)
Plasminogen = Plasminogen (Homo sapiens, UniProt P00747); assay: Inhibitory concentration against human Plasmin
Outline: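 Plasmin assay, human enzyme at 0.02 U/mL as added, preincubated 10 min at 37 °C with vehicle or compound at 12.5, 25 and 50 µM final. S-2403 was added at 0.125 and 0.25 mM final and incubated 10 min at 37 °C. Stopped with 60% acetic acid; A405 of p-nitroaniline.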

Trypsin = Trypsin (Homo sapiens, UniProt P07477+P07478+P35030); assay: Inhibitory concentration against human Trypsin; assay type: protein assay
Outline: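 Human trypsin (5 U/mL as added) preincubated 10 min at 37 °C with vehicle or compound at 50, 100 and 200 µM final. S-2222 was added at 0.125 and 0.25 mM final and incubated 10 min at 37 °C. Stopped with 60% acetic acid; p-nitroaniline read at 405 nm.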

Chain of Coagulation factor X (P00742 41-179 limits assumed): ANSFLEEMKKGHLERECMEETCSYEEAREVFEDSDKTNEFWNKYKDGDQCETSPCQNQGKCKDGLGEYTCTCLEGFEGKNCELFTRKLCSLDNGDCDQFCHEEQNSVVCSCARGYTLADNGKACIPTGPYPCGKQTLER
Chain of Coagulation factor X (P00742 235-488 limits assumed): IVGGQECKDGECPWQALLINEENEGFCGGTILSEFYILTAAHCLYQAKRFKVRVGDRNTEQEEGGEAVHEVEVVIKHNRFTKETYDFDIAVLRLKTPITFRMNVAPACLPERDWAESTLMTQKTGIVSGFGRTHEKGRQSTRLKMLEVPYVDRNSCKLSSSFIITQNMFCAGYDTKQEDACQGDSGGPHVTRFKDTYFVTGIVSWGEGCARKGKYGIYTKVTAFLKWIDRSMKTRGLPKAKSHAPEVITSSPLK
Chain of Plasminogen (P00747 97-580 limits assumed): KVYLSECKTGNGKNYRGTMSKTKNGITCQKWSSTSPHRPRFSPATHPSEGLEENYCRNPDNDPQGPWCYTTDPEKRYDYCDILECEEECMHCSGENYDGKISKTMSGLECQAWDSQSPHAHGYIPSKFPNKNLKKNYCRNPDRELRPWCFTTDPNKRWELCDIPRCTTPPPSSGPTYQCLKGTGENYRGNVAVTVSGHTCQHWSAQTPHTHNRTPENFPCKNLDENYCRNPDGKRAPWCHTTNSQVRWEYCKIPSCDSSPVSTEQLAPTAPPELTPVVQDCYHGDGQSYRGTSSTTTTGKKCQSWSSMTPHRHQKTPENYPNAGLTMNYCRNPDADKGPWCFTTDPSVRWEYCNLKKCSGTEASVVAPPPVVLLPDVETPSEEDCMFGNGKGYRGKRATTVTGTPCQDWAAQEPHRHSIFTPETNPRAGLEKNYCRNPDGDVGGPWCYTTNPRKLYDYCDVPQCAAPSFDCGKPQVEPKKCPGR
Chain of Plasminogen (P00747 581-810 limits assumed): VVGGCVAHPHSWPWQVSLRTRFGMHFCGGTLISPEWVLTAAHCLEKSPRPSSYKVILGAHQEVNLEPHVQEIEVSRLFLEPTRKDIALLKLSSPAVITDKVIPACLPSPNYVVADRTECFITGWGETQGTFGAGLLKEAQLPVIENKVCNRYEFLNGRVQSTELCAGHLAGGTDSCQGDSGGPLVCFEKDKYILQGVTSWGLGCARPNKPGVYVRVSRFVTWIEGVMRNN

Compound | IC50 (Coagulation factor X) | Mortality [1] | IC50 (Prothrombin) | Ki (Plasminogen) | Ki (Trypsin)
CCOC(=O)C1(COc2ccc3c(c2)CN(C(=N)N)CC3)CCN(c2cc[n+](C)cc2)CC1 | 1130 nM |  |  |  | 
Cl.Cl.N=C(N)N1CCc2ccc(OCC3CCN(c4ccncc4)CC3)cc2C1 | 56 nM | 3 |  |  | 
N=C(N)N1CCCc2ccc(OCC3(C(=O)O)CCN(c4ccncc4)CC3)cc2C1 | > 10000 nM |  | > 10 µM |  | 
CC(=O)N1CCC(COc2ccc3c(c2)CN(C(=N)N)CC3)CC1 |  |  | > 10 µM |  | 
Cl.Cl.N=C(N)N1CCc2ccc(OCC3(C(=O)O)CCN(c4ccncn4)CC3)cc2C1 | 120 nM | 0 |  |  | 
N=C(N)c1ccc2ccc(OCC3(C(=O)O)CCN(c4ccncc4)CC3)cc2c1 | 510 nM |  | > 10 µM |  | 
Cl.Cl.N=C(N)N1CCc2ccc(OCC3CCN(c4ccncc4CCC(=O)O)CC3)cc2C1 | 160 nM | 0 |  |  | 
Cl.Cl.N=C(N)N1CCc2ccc(OCC3CCN(c4ccnc5ccccc45)CC3)cc2C1 | 420 nM | 3 |  |  | 
COC(=O)c1cnccc1N1CCC(COc2ccc3c(c2)CN(C(=N)N)CC3)CC1.Cl.Cl | 270 nM | 3 |  |  | 
CC(=N)N1CCC(COc2ccc3c(c2)CN(C(=N)N)CC3)CC1.Cl.Cl | 510 nM | 3 |  |  | 
N=C(N)N1CCc2ccc(OCC3CCN(Cc4ccccc4N)CC3)cc2C1 | 3250 nM |  | > 10 µM |  | 
Cc1cc(N2CCC(COc3ccc4c(c3)CN(C(=N)N)CC4)(C(=O)O)CC2)ccn1.Cl.Cl | 230 nM | 0 |  |  | 
CCOC(=O)C1(COc2ccc3c(c2)CN(C(=N)N)CC3)CCN(c2ccncc2)CC1.Cl.Cl | 74 nM | 3 |  |  | 
N=C(N)N1CCc2ccc(S(=O)(=O)CC3(C(=O)O)CCN(c4ccncc4)CC3)cc2C1 | 5440 nM |  | > 10 µM |  | 
N=C(N)N1CCc2ccc(S(=O)(=O)NC3(C(=O)O)CCN(c4ccncc4)CC3)cc2C1 |  |  | > 10 µM |  | 
N=C(N)N1CCc2ccc(OCCC3(C(=O)O)CCN(c4ccncc4)CC3)cc2C1 | 230 nM |  |  |  | 
N=C(N)N1CCc2ccc(OCC3CCN(Cc4cccc(N)c4)CC3)cc2C1 | 4060 nM |  | > 10 µM |  | 
N=C(N)N1CCc2ccc(OCC3CCN(Cc4ccccn4)CC3)cc2C1 | 1350 nM |  | > 10 µM |  | 
Cl.Cl.Cl.N=C(N)N1CCc2ccc(OCC3CCN(Cc4ccncc4)CC3)cc2C1 |  | 3 |  |  | 
Cl.Cl.N=C(N)N1CCc2ccc(OCC3CCN(c4ccncc4C(=O)O)CC3)cc2C1 | 1980 nM | 0 | > 10 µM |  | 
CCOC(=O)CCc1cnccc1N1CCC(COc2ccc3c(c2)CN(C(=N)N)CC3)CC1.Cl.Cl | 190 nM | 3 | > 10 µM |  | 
Cl.Cl.N=C(N)N1CCc2ccc(OCC3(C(=O)O)CCN(c4ccncc4)CC3)cc2C1 |  | 0 |  |  | 
N=C(N)N1CCc2ccc(OCC3CCNCC3)cc2C1 | 3340 nM |  | > 10 µM |  | 
N=C(N)N1CCc2ccc(SCC3(C(=O)O)CCN(c4ccncc4)CC3)cc2C1 | 390 nM |  |  |  | 
CC(=N)N1CC[C@H](Oc2ccc([C@H](Cc3ccc4ccc(C(=N)N)cc4c3)C(=O)O)cc2)C1.Cl [DX-9065A HYDROCHLORIDE HYDRATE] |  |  |  | 23 µM | 0.62 µM

From ChEMBL document CHEMBL1139513, “Synthesis and structure-activity relationships of novel selective factor Xa inhibitors with a tetrahydroisoquinoline ring” (J Med Chem, 2005)
